Measurements as given in the EternaBench riboswitch data.

System: MS2 coat protein
Assay: apparent Kd, MS2 coat protein; higher = weaker binding; RNA-MaP array; FMN 200 µM where present
In short: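 Green signal was scaled to red-channel RNA signal and control-cluster median Fmax, and the apparent Kd was taken as the median of filtered per-cluster binding-curve fits. The binding series used SNAP-549-labelled MS2 coat protein from 0.7 or 1.5 nM, doubling to 3 µM, on designs transcribed by stalled E. coli RNA polymerase on Illumina sequencing-chip clusters. Each series ran without and then with constant ligand in 100 mM Tris-HCl pH 7.5, 80 mM KCl, 4 mM MgCl2, BSA, DTT, yeast tRNA and Tween-20.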

[1] = designed as: ON switch for flavin mononucleotide, no ligand
[2] = ligand present: flavin mononucleotide, designed as: ON switch for flavin mononucleotide
[3] = designed as: OFF switch for flavin mononucleotide, no ligand
[4] = ligand present: flavin mononucleotide, designed as: OFF switch for flavin mononucleotide

Sequence	apparent Kd [1] [nM]	apparent Kd [2] [nM]	apparent Kd [3] [nM]	apparent Kd [4] [nM]
UAUUUAAUCAUAGGAUAUAGUGUGUAAUUUGGACUAGAAGGAUGUAACAUGAGGAUCACCCAUGUGGUAAAUGGGAUACAUUCC	125	132	–	–
CUGGUGUGAGGAUAUCAAAGACCUCGGGAAAGAACCGAGAAUGAGAAGGCACAUGAGGAUCACCCAUGUAACAA	–	–	18.2	30.7
AAAUAGCUAGAGGAUAUCGGAUAGGAUUUACUACGAGAAGGUUAGACAUGAGGAUCACCCAUGUUCUGUUGGGA	–	–	41.5	39.2
UCUCGUUUCGCAGGAUAUGCUGGUCGGUAAUAUACCGGCCACAUGAGGAUCACCCAUGUGCCACAGCAGAAGGGUGACACUAGA	634	65.7	–	–
UUACCUCAUGAGAAGGACAUGAGGAUCACCCAUGUAGGAUAUCGUGGGAGACAGGUAUUGAAUCUUCGGAUUCAAUACCUGUCU	418	25.5	–	–
UUUUACCAAGGAUAUACAUUUUUUUUAUUAUUUUCAUUAUAACAUGAGGAUCACCCAUGUAGAAGGUGGAUUUU	–	–	54	47.9
UAAUAUCUGUAGGAUAUCGGUGGAGCACACGUAUGAGAAGGGCAGACAUGAGGAUCACCCAUGUAUAGGGUCCG	–	–	26.8	41
CAGGCGGAGUCAGGAUAUGCACGGUGGACCCAUAACAUGAGGAUCACCCAUGUUACUACGCCUCAGCAGAAGGGACAACCUCCU	28.7	6.21	–	–
ACUUAGUACAAUUUAGAUCUACAUGAGGAUCACCCAUGUACUGAGGAUAUCAGCUCGAAUAGAGCUGAGAAGGCAGAAGUACUU	245	53.5	–	–
GUCAGCUCGUGAGGAUAUACAACACUGCUUCGGCAGUGUAUUAAGAUCACAUGAGGAUCACCCAUGUAGAAGGCACGAGGUGAU	–	–	20.5	245
UGCAUGGUAGGAUAUACGGAACAUUAGGGUUUGUUAUGUAGACAUGAGGAUCACCCAUGUAGAAGGGCCGUGCU	–	–	37.9	60.8
UUCCUCGUUGUGAGGAUAUCGUCCGGGUUUUGUUACGAGAAGGCACAUGAGGAUCACCCAUGUUACUUGAUGUU	–	–	19	64
AGAGUGUGAGGAUAUAUGGUAAAAGUGAAGAGAGAGGAGGAGUAGAAGGUACAUGAGGAUCACCCAUGUUUGGA	–	–	42.8	36.7
UGAACUUCAGAGAAGGUCGAACGGCAACGAUUCGAAGGAUAUCUGGAAACAUGAGGAUCACCCAUGUAACCGGGUGGAUGUCCU	–	–	43.3	182
UGGUACUAGGGAGGAUAUGGGAAGGUACAUGAGGAUCACCCAUGUUUAAGAAUGCCGAGAGGCAACUAGAAGGCCCUAGUACCU	204	13.6	–	–
UCACAGUCAGGAUAUUCUGUGUAGGUUGCGCCUCAAGCACUGAAGAAGGGACAUGAGGAUCACCCAUGUUCCUC	–	–	15.5	18.7
CCUCAGUAAGGAUAUCAGCUUAUGGAGUUGGUAAUGAGAGCUGAGAAGGUACAUGAGGAUCACCCAUGUUAGUU	–	–	27.7	73.7
UUUUACGGAGGAUAUACAUUUUUUUUAUUAUCCUCAUUAUUACAUGAGGAUCACCCAUGUAGAAGGCCGAUUUU	–	–	42.6	173
AUAGGGUGAGGAUAUCCAUCUGGAUCAGACUAGAUCCUGAUGGAGAAGGCACAUGAGGAUCACCCAUGUGAGUU	–	–	125	151
CGUCCGUGGGUAGUGAUCGUACAUGAGGAUCACCCAUGUGAGAAGGAUAUGCAUGCACAUGGACAGCAGAAGGUCUCAUAACAA	–	–	69.4	353
GCUGACGAUGUAGGAUAUCAGUAUAAUAAAUACUGAGAAGGACAUGAGGAUCACCCAUGUACUCAACGUCAGCAGAGGAAACUC	–	–	17.8	22.5

Sequence	apparent Kd [1] [nM]	apparent Kd [2] [nM]	apparent Kd [3] [nM]	apparent Kd [4] [nM]
GCCAUCGUAUGAGGAUAUGGCACCGAAACGGUGCCAGAAGGCAUGUCAAUAGACAUGAGGAUCACCCAUGUCUUAUCGAUGGCA	19.9	18.9	–	–
GUGUACAGAGGAUAUACACGAAUCUAGCGAAGCUAGGUUUGACAUGAGGAUCACCCAUGUAGAAGGCUGUACAC	–	–	16.1	24.2
UUAUUAUAUGUAGGAUAUGCAUAUUAUUAUUAUGCAGAAGGACAUGAGGAUCACCCAUGUAUAUUGUUAUUAUAUAUUAUAUAU	–	–	25.5	37
GCCCAAUCCACUUCGGGCCCAGACAGAAGGGCACACGGUCUAAGUCACAUGAGGAUCACCCAUGUGCAGGAUAUGUCUCGACUC	–	–	9.88	50.3
CGGCAAGUCGUAGGAUAUGGUGAUGUACAUGAGGAUCACCCAUGUCCGUCUUCUCUCACAAGAUGCCAGAAGGGCGACUUCCGG	829	340	–	–
CUGUUAUAGAUCCAGAAUUACAACAUGAGGAUCACCCAUGUGCAGGAUAUCGGGUUGAUAGGCGCCGAGAAGGGUAUAGUCACG	–	–	60.2	61.6
GUAUAUAUUACAUGAGGAUCACCCAUGUCAGAACGGGUAAUCAGAAGGUACUAUUAGAGAAAGAGUAAGGAUAUGAUUAUAUAC	329	33.9	–	–
AGUCGGCGAGGAUAUACAUGAGGAUCACCCAUGUGAGAGAAUAAAGUGAGUUAGACAAGUAGAAGGCGCUGACA	–	–	47.4	415
CCUCCCUGAGGAUAUCCACCCUCAUACAUGAGGAUCACCCAUGUUCAUCCCUGGGUACCCGGAGAAGGCAGAUUUC	–	–	154	165
UAGGGAGGAGGGAGGGAGACAUGAGGAUCACCCAUGUAAUGUCAGGAUAUUCUCAUAUUAUAUUAGGAGAAGGGAUACAUAUCU	–	–	49.7	24.7
AUGGUACAUGAGGAUCACCCAUGUUAGGAUAUCGCGUGACCUAAAACUAAGAGACACACGAGAAGGGACGACAU	–	–	89.6	78.1
CCCAUCGCAUGAGGAUAUGGUCAGGUUUCCUGACCAGAAGGCAUGUCAUAAGACAUGAGGAUCACCCAUGUAGUUAAGAUGGGA	672	47.5	–	–
UAUUGAGCAGGAUAUUAACGGGUUUACAUGAGGAUCACCCAUGUGGUCCCGUGUUAGCUAUAAGAAGGGCUGAUGA	–	–	35.5	120
GGAUAGGACAGAGGAUAUACGUGCUAGAGAUACUAGCAAAAUGUCCUCACAUGAGGAUCACCCAUGUAGAAGGCUGUCCUAUCG	–	–	7.96	156
GCAAACAUGAGGAUCACCCAUGUCGGCUAUAAGUCCGCUCACAGAAGGGAUACGCCGGCAGGUGAUCAGGAUAUGUGGGCGCGC	239	16.5	–	–
GCGUCAGAAUUAAUUGUGACAUACAGAAGGCAAAAGUUAAGAUCAGACAUGAGGAUCACCCAUGUUGAGGAUAUGUAGAGAAUC	–	–	10.4	8.72
AUAAAGCGAGGAUAUCGCGCGGAGUACAUGAGGAUCACCCAUGUGGUCCGCAGUCCUGCGCGAGAAGGCGCAUUCC	–	–	138	54.2
GUCAGCAAAUAAGGAUAUACAUCACUGCUUCGGCAGUGUAUUAAGAUCACAUGAGGAUCACCCAUGUAGAAGGUAUAAGCUGAU	–	–	8.12	29.4
UAGUAUAAGGGCAUUACACAUGAGGAUCACCCAUGUACGUUAGAGGAUAUGCAUUACAGUCGAACGUAGAAGGUUAGAGAAGGG	–	–	168	157
AUUAGUAAUAAGGAUAUCACUAGCUGCGGCUAGUGAGAAGGUAUUACAUGAGGAUCACCCAUGUGAUUAAUUAA	–	–	76.4	418
CCGGGACAUGAGGAUCACCCAUGUUUCGUUUAUAGUAAAGCACAGGAUAUGAUGAAACAGGUUUCUCAGAAGGGUGUUCCGAAA	63.2	67.8	–	–
